This is an account of results in publication PMC9041111 (RSC Advances, 2021).

Series [1] is described as follows: chemical stability under 18F-labelling conditions. The format is physicochemical. As to conditions: 10 min, DMF.
Another series deals with KCa3.1 channel (Homo sapiens, UniProt O15554). The series is described as follows: whole-cell patch clamp on A549-3R cells, 1-EBIO activated KCa3.1 current. The format is cell-based. (In general: The patch-clamp technique gives a direct electrical read-out from membranes.)
The nature of series [2]: in vitro metabolism with mouse liver microsomes and NADPH, LC-MS/MS. The format is in vitro ADME. As to conditions: mouse liver microsomes, NADPH, 37 °C, 90 min. The essentials: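 The non-radioactive fluorinated reference compound was incubated with mouse liver microsomes and NADPH at 37 °C for 90 min. The reaction was stopped with CH3CN/CH3OH (1:1), cooled and centrifuged to remove protein. The supernatant was analysed by ESI LC-MS/MS (qToF). The metabolite was assigned from the accurate m/z of the [M + H]+ ion against the calculated exact mass.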
On the technique in general: Liver microsomes are vesicles of endoplasmic reticulum, rich in cytochrome P450 enzymes.

KCa3.1 channel, sequence (O15554 whole entry): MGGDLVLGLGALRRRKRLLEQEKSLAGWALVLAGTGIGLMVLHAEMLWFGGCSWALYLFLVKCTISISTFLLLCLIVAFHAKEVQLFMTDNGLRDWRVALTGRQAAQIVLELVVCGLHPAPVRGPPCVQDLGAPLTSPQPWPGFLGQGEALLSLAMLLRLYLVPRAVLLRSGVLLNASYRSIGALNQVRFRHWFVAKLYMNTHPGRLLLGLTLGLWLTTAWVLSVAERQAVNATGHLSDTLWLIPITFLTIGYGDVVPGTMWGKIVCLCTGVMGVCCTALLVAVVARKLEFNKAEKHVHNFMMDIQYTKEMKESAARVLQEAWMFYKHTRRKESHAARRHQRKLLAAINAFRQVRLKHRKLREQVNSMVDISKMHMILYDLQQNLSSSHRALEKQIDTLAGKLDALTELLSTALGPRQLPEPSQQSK

With `NC(=O)C(c1ccccc1)(c1ccc(F)cc1)c1ccc(F)cc1` [senicapoc], the “Stability (TLC)” value in series [1] ((NH4)2C2O4 (5 eq.), 90 °C) is “Stable”; in series [1] ((NH4)2C2O4 (5 eq.), 110 °C) it was “Stable”; in series [1] ((NH4)2C2O4 (5 eq.), 130 °C) it was “Stable”; in series [1] (K2CO3 (5 eq.), 90 °C), “Partial decomposition”; in series [1] (K2CO3 (5 eq.), 110 °C) it was “Partial decomposition”; in series [1] (K2CO3 (5 eq.), 130 °C), “Complete decomposition”. Also, the “Stability (TLC)” value is “Complete decomposition” in series [1] (TBAF (5 eq.), 90 °C); “Complete decomposition” in series [1] (TBAF (5 eq.), 110 °C); “Complete decomposition” in series [1] (TBAF (5 eq.), 130 °C); “Stable” in series [1] (no base, 130 °C). In addition, on KCa3.1 channel (senicapoc 1 μM, applied consecutively after 28, n = 5), the “effect on 1-EBIO activated KCa3.1 mediated current” value is given as “complete inhibition”.
On to `NC(=O)C(c1ccccc1)(c1ccc(F)cc1)c1ccc(OCCF)cc1` (centres unmarked) [compound 28], for which, in series [2], the main metabolite entry is given as “phenol 9”. Also, the “effect on 1-EBIO activated KCa3.1 mediated current” value on KCa3.1 channel (28 at 10 μM after 1-EBIO 50 μM, n = 5) is listed as “reduced ionic current”.
Turning to `CCn1c(=O)[nH]c2ccccc21` [1-EBIO, 1-ethyl-2-benzimidazolone], on KCa3.1 channel (1-EBIO 50 μM, applied 2-5 min, n = 5), the “effect on current (current density) in patch clamp” value was “increased outward current”.
